Series [1] concerns the target CYP3A. Put plainly: Time-dependent inhibition of CYP3A in human liver microsomes. Format: in vitro ADME. To be noted: for kinact: human.
In another series the test system is Bruton's tyrosine kinase. To be noted: phase I studies; cited from earlier work.
The target of a further series is T1, OATP1B3 (Homo sapiens, UniProt Q9NPD5).
T1 sequence (Q9NPD5 1-702): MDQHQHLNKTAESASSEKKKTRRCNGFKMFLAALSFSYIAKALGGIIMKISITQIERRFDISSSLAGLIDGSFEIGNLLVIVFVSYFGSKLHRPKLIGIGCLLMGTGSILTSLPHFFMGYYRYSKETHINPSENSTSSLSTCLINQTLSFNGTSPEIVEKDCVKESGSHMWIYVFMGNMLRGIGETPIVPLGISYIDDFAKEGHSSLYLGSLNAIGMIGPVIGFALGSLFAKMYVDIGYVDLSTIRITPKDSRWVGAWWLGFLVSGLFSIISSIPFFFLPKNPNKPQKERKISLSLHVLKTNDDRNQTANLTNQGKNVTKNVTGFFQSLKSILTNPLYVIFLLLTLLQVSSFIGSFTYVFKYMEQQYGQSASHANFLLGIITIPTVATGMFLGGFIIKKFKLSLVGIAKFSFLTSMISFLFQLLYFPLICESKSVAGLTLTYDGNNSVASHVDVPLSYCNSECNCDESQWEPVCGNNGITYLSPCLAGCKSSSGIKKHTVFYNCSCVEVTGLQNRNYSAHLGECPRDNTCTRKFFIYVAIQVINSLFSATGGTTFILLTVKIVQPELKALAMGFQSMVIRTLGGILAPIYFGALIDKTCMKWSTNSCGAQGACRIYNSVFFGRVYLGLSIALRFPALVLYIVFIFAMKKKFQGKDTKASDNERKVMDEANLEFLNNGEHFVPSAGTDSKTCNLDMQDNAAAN
Kind of series: Inhibition of OATP1B3-mediated CCK-8 uptake in HEK293 cells. The format is in vitro ADME.

Series [2] deals with CYP3A. The conditions noted are these: 200 mg b.i.d.; based on MDZ AUC increase, weak > 1.25 to < 2-fold.
Another series has as its target T2, CYP2C8 (Homo sapiens, UniProt P10632).
T2 sequence (P10632 1-490): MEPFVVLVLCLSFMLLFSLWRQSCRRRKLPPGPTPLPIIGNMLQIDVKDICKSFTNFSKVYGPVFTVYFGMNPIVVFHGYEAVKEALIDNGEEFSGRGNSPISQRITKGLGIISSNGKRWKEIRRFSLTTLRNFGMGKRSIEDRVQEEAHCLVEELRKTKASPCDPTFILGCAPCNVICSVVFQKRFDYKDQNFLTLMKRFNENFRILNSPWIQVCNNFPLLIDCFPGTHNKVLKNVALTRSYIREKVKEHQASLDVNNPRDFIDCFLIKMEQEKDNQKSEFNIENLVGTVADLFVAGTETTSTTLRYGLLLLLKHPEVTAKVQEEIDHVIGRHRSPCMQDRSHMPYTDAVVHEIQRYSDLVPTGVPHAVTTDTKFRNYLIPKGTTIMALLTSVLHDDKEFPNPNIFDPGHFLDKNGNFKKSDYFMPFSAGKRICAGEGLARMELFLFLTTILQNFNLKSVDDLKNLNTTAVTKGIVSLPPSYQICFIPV
Put plainly: CYP inhibition in human liver microsomes. The format is in vitro ADME. To be noted: up to 50 μM. The method, boiled down:
(§1)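 Reversible inhibition: test compound pre-incubated 10 min at 37°C with pooled human liver microsomes plus an isoform-selective probe substrate. Reaction started with NADPH (1.3 mM), then quenched with 3% formic acid in acetonitrile containing internal standard. CYP-specific metabolite formation measured by LC-MS/MS. Activity expressed as % control = (peak area ratio with compound / without compound) × 100.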
(In general: Liver microsomes are vesicles of endoplasmic reticulum, rich in cytochrome P450 enzymes.)

A further series addresses T3, CYP2B6 (Homo sapiens, UniProt P20813).
T3 sequence (P20813 1-491): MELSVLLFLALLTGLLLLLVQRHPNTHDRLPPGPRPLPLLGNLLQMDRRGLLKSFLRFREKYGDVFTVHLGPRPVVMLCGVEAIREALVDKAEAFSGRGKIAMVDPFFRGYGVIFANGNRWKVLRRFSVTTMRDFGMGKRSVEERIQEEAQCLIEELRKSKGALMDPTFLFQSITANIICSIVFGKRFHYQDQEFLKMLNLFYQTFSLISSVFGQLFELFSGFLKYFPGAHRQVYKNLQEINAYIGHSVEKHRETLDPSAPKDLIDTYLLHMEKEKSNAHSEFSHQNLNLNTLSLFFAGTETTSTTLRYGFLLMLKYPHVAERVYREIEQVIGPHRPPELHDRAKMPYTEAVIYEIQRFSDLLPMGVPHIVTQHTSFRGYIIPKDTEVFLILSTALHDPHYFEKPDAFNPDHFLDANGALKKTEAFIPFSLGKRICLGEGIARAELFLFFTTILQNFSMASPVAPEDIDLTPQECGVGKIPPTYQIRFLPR
Put plainly: CYP inhibition in human liver microsomes. Format: in vitro ADME. The conditions noted are these: up to 50 μM. The method, boiled down:
as §1

A further series deals with T4, human OAT3 (Homo sapiens, UniProt Q8TCC7).
T4 sequence (Q8TCC7 1-542): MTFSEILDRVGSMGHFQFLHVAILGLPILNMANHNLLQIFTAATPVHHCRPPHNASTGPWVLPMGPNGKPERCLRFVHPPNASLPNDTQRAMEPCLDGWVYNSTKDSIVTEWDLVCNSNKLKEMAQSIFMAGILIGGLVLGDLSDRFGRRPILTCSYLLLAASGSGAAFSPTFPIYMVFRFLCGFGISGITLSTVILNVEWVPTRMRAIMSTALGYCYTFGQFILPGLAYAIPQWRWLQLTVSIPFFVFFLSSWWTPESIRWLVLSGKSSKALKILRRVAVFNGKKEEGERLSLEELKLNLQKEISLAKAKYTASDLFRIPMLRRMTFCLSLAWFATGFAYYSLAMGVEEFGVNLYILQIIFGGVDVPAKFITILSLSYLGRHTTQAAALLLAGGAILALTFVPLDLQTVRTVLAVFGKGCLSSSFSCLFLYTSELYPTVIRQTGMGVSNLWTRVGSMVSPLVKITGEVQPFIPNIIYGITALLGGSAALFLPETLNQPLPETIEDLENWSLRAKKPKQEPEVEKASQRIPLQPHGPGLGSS
Put plainly: Inhibition of OAT3-mediated estrone-3-sulfate uptake in HEK293 cells. The format is in vitro ADME. The essentials:
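HEK293 cells stably expressing human OAT3, with mock-transfected HEK293 as control cells. Uptake was run at 37°C in HK buffer (pH 7.4) with 1 μM ³H-estrone-3-sulfate plus test compound or DMSO vehicle. Cells were washed twice, lysed in 0.1 M NaOH, and counted by liquid scintillation. Transporter-specific uptake was taken as uptake in transfected cells minus uptake in control cells.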

Series [3] is described as follows: Fenebrutinib plasma exposure at 200 mg b.i.d. in the clinical DDI study. The format is in vivo. To be noted: human, oral, observed Cmax at steady-state, data not shown.

pIC50: −log10 of the molar value.

As for `C[C@H]1CN(C2COC2)CCN1c1ccc(Nc2cc(-c3ccnc(N4CCn5c(cc6c5CC(C)(C)C6)C4=O)c3CO)cn(C)c2=O)nc1` [fenebrutinib], the “kinact/Ki ratio, CYP3A” value at CYP3A [1] is 23.3 M⁻¹ s⁻¹. For the same molecule, the “time-dependent inhibition (TDI) of CYP3A” value in the series on CYP3A [1] (MDZ and testosterone as probe substrates) is listed as “TDI was observed”. Besides, the results for the kinact in the series with CYP3A [1] (probe midazolam (50 µM)) and in the series on CYP3A [1] (probe testosterone (250 µM)) were 0.00019 s⁻¹ and 0.00025 s⁻¹, respectively. In the series with Bruton's tyrosine kinase, the “plasma concentration showing target engagement” value is given as 100 nM. Besides, the pIC50 on OATP1B3 is 5.15. For the same molecule, the inhibition at 30 μM against OATP1B3 (human, HEK293 cells stably expressing human OATP1B3, pH 7.4, probe CCK-8 (0.1 μM)) was 86.7%. In addition, in the series on CYP3A [2], the “clinical classification as CYP3A inhibitor” value was “weak inhibitor”. The “reversible or time-dependent inhibition of CYP2C8” value at CYP2C8 was “No reversible or time‐dependent inhibition”. Also, the “reversible or time-dependent inhibition of CYP2B6” value on CYP2B6 was “No reversible or time‐dependent inhibition”. The “inhibition of OAT3 uptake transporter” value on human OAT3 (at clinically relevant concentrations) is reported as “no evidence of inhibition”. In addition, on human OAT3 (up to 30 μM, the highest concentration tested, HEK293 cells), the “influence on OAT3-mediated accumulation of estrone-3-sulfate” value is given as “did not influence”. This molecule also had a Cmax in series [3] of approximately 1000 nM.

What is called kinact is the maximal first-order rate at which the target is inactivated. One may read the pIC50 as the negative decadic logarithm of the IC50, by convention in mol/L. Higher therefore signals a low IC50. A word on the inhibition: it is the percentage by which the read-out fell short of the control. For orientation: Cmax means the peak of the concentration-time curve.

The values above are taken from article PMC6977399 (Clinical Pharmacology and Therapeutics, 2019).
